PostGolgi ctrl: growth inhibition of yeast control strain, primary screen, counter-screen for post-Golgi transport modulator project; inhibition, % at 10 µM; 98,000 compounds, 5% hits; efflux-deficient yeast background strain, growth absorbance A615, 16 h
BB579 growth dn: growth inhibitors of yeast BB579 in restrictive medium, primary screen, yeast lifespan-shortening project, S. cerevisiae. OD615, 48 h. 140,000 compounds, 0.51% hits. inhibition, % at 10 µM;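 active = inhibition above a set limit, 3 SD over the mean compound inhibition, cut at about 44% in these data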
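Detection: OD615 turbidity measurement; Material: Saccharomyces cerevisiae DeaD strain BB579, replicative lifespan model yeast; Timing: 48 h exposure, 30 °C; Doses: single 10 µM dose; Medium: CSMM-D restrictive synthetic medium containing dextrose (glucose); Controls: amphotericin B at 10 µg/mL as positive control.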
Yeast lifespan up: compounds extending yeast replicative lifespan, primary screen, S. cerevisiae, OD615; AID 775, 2007; 130,000 compounds, 0.68% hits; inhibition of the nicotinamide effect, % at 10 µM; S. cerevisiae growth with nicotinamide; deaD strain in restrictive glucose medium;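 active = inhibition above a set limit, placed 3 SD over the median of all compounds, cut at about 26% in these data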;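 note: 0% = nicotinamide-treated wells and 100% = cells grown without nicotinamide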
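Assay system: engineered S. cerevisiae DeaD replicative-lifespan strain, galactose-grown log-phase cells; medium: restrictive CSMM-D dextrose medium; also added: nicotinamide, 1.5 mM, co-present with compound; schedule: 48 h compound exposure at 30 °C, humidified; detection: absorbance at 615 nm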
PostGolgi yeast: phenotypic screen on post-Golgi transport, primary screen | inhibition, % at 10 µM | 98,000 compounds, 0.9% hits | post-Golgi transport phenotypic cell assay;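 note: yeast cells grown in 1536-well plates; yeast grown about 18 h at 30C before absorbance read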
An asterisk follows results filed as active; nt = no result given. This is one part of a sample in which hits are shown more often than they occur. Cut-off read from the data, not from the text of the source, unless noted: active = inhibition above about 30%; inactive = the rest.

SMILES	PostGolgi ctrl	BB579 growth dn	Yeast lifespan up	PostGolgi yeast
Cc1sc(-c2ccncc2)nc1OC(=O)c1cc(Cl)cc(Cl)c1	32*	-6	0	-3
N#Cc1c(N)nc(SCC(=O)C23CC4CC(CC(C4)C2)C3)c(C#N)c1-c1ccc(Cl)cc1	0	-51	-4	-5
Cc1ccc(N=Cc2c(O)ccc3ccccc23)cc1F	nt	5	36*	nt
Cc1ccc(/C=C2\SC(=S)N(CCCC(=O)Nc3ccccn3)C2=O)cc1	8	-51	4	-14
CCOC(=O)C(=Cc1ccc(OCc2ccc([N+](=O)[O-])cc2)c(OC)c1)C(=O)OCC	43*	-46	-4	-4
COc1ccccc1-c1cc(SC)c(C#N)c(=O)o1	nt	-26	26*	nt
CC(C(=O)N1CCN(c2ccc(Cl)cc2)CC1)c1ncc(C(F)(F)F)cc1Cl (centres undefined)	28	12	1	2
Cc1ccc(Cn2c(Cc3ccccc3)nc3ccccc32)cc1	32*	-23	3	2
Cc1ccc(Cl)cc1Nc1nc(-c2sc(NC(=O)c3ccco3)nc2C)cs1	25	-49	-5	-3
Cc1ccc(-c2csc(NC(=O)c3ccc4c(=O)n5c(nc4c3)CCCCC5)n2)cc1	nt	-24	6	nt
Cn1ccc(C(=O)Nc2ccc(Br)cc2Br)n1	nt	-50	-7	nt
C=CCn1c(=O)c2ccccc2n2c(SCc3nnc(-c4ccccc4Br)o3)nnc12	13	-44	-6	1
CCOC(=O)N1CCN(C(=O)CN(c2ccc(Cl)c(C(F)(F)F)c2)S(C)(=O)=O)CC1	3	11	-10	0
COc1ccc(-c2nncnn2)cc1	nt	79*	nt	nt
Cc1ccc(C)c(NC(=O)/C(C#N)=C/c2ccc(Sc3nncn3C)c([N+](=O)[O-])c2)c1	nt	-33	2	nt
COc1ccc(OC)c(-c2c3cc(O)c(=O)cc-3oc3cc(O)c(O)cc23)c1	nt	63*	0	nt
Cc1cccc(-n2ncc3c(NCc4ccc5c(c4)OCO5)ncnc32)c1	18	-15	-19	-3
CC(=O)O/N=C/c1c(N2CCOCC2)n(C)c2ccccc12	10	79*	-10	26
Cn1c2ccc(Cl)cc2c2nc3ccccc3nc21	6	21	-9	38*
Nc1c(C(=O)c2ccccc2)sc2snc(SCC(=O)c3ccccc3)c12	9	-35	-13	0
O=C(NC1CCN(Cc2ccccc2)CC1)C1COc2ccccc2O1 (centres undefined)	14	-72	0	70*
CC1CCc2c(sc3nc(CN4CCOCC4)nc(Sc4ccccc4)c23)C1 (centres undefined)	nt	46*	-7	nt
CS(=O)(=O)N1CCN(C(=O)c2cccnc2)CC1	35*	-48	0	0
Nn1c(SCC(=O)Nc2ccc(F)cc2)nnc1C1CCCCC1	0	-9	-11	-2
c1ccc(-c2c(-c3ccccc3)n(Cc3ccco3)c3ncnc(NCCCn4ccnc4)c23)cc1	94*	-62	43*	96*
SMILES	PostGolgi ctrl	BB579 growth dn	Yeast lifespan up	PostGolgi yeast
c1ccc2sc(Cc3nnc4n3CCCCC4)nc2c1	41*	-28	-5	-2
Cc1nc(CS(=O)(=O)c2ccccc2)cc(Sc2ccc(Cl)cc2Cl)n1	37*	-33	5	5
Cn1c(/C(C#N)=C(\O)CN2CCN(Cc3ccccc3)CC2)nc2ccccc21	14	-3	-2	-3
Cc1ccc(C2CC(c3ccccc3Cl)n3nc(N)nc3N2)cc1 (centres undefined)	40*	16	-6	1
CCOC(=O)Cn1c(=O)c2c(nc3n2CCN3Cc2ccccc2)n(C)c1=O	10	-32	29*	-8
COc1ccc(-c2nn3c(-c4ccco4)nnc3s2)cc1OC	31*	-60	-10	11
Cc1cccc(C(=O)NC(=S)NNC(=O)c2cccs2)c1	nt	49*	10	nt
O=C(N/N=C/c1cc2c3c(c1O)CCCN3CCC2)c1ccccc1O	nt	62*	2	nt
CCCCOc1ccc(S(=O)(=O)Nc2cc(OC)ccc2OC)cc1	51*	-34	-1	2
Nc1nc2n(n1)C(c1ccccc1Cl)CC(c1ccc(F)cc1)N2 (centres undefined)	16	-29	-5	-1
CN=C(NC1CCCCC1)c1ccc(Cl)cc1	nt	-72	12	nt
CCCCCCCCCCCCCCCC[n+]1cccc2ccccc21	nt	100*	-13	nt
O=C(CSc1ccc(Cl)cc1)N1CCC(c2nc3ccccc3s2)CC1	41*	-32	-13	3
Cc1oc2ccc(NS(=O)(=O)c3cccc4cccnc34)cc2c1C(=O)OC(C)C	nt	-27	-2	nt
